In brackets after ≈: the same amount, converted by molar mass. Activity calls are given as the source filed them. The calls are words filed in the database; no cut-off is given here.
Legend:
HeLa [1] = test: Antiproliferative activity against human HeLa cells at 5 uM after 24 hrs by sulforhodamine B assay; format: functional
In short: (§1)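 HeLa cells grown in Eagle's MEM with 10% FBS at 37 °C under 5% CO2. Seeded at 1 × 10⁵ cells/mL and medium replaced after 24 h. Compounds added from DMSO stocks (final DMSO below 0.1%; DMSO vehicle as control) for one cell cycle (24 h). Cells stained with 0.4% sulforhodamine B and protein-bound dye read at 560 nm.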

Sporothrix schenckii = test: Antifungal activity against Sporothrix schenckii after 72 hrs by micro broth dilution method; format: functional
In short: (§2)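 Micro broth dilution per NCCLS in RPMI 1640 buffered with MOPS. Inoculum 1-5 × 10³ cells/mL. Plates kept in a moist chamber at 35 °C. Absorbance read at 492 nm after 48 h (C. albicans, C. parapsilosis), 72 h (A. fumigatus, S. schenckii, C. neoformans) or 96 h (T. mentagrophytes). MIC taken as 90% growth inhibition versus control.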

Cryptococcus neoformans = test: Antifungal activity against Cryptococcus neoformans after 72 hrs by micro broth dilution method; format: functional; in short: as §2
Candida albicans = test: Antifungal activity against Candida albicans after 48 hrs by micro broth dilution method; format: functional; in short: as §2
Aspergillus fumigatus = test: Antifungal activity against Aspergillus fumigatus after 72 hrs by micro broth dilution method; format: functional; in short: as §2
HeLa [2] = test: Antiproliferative activity against human HeLa cells at 1 uM after 24 hrs by sulforhodamine B assay; format: functional; in short: as §1
HeLa [3] = test: Antiproliferative activity against human HeLa cells at 20 uM after 24 hrs by sulforhodamine B assay; format: functional; in short: as §1
[4] = tested on: Trichophyton mentagrophytes; test: Antifungal activity against Trichophyton mentagrophytes after 96 hrs by micro broth dilution method; format: functional; in short: as §2
Candida parapsilosis = test: Antifungal activity against Candida parapsilosis ATCC 22019 after 48 hrs by micro broth dilution method; format: functional; conditions: Lodderomyces parapsilosis, ATCC 22019, 48 h; in short: as §2
HeLa [5] = test: Induction of apoptosis in human HeLa cells assessed as blockade of cell cycle progression at mitosis after 24 hrs; format: functional, cell-based
In short: (§3)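 HeLa cells grown on coverslips and exposed 24 h to compound (5, 10, 20 µM or none). Microtubules stained with mouse anti-α-tubulin and FITC anti-mouse IgG, chromosomes with DAPI. Mitotic cells scored by fluorescence microscopy.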

HeLa [6] = test: Induction of apoptosis in human HeLa cells assessed as morphological changes at 5 uM after 24 hrs by differential interference contrast microscopy; format: functional, cell-based
In short: (§4)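 HeLa cells grown on coverslips at 5 × 10⁴ cells/mL and incubated 24 h with 5 µM compound. Stained with FITC-Annexin V (early apoptosis) and propidium iodide (late apoptosis/necrosis) using a kit. Imaged by DIC for morphology and by fluorescence.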

HeLa [7] = test: Induction of apoptosis in human HeLa cells at 5 uM after 24 hrs by annexin 5-propidium iodide staining mathod; format: functional, cell-based; in short: as §4
HeLa [8] = test: Induction of apoptosis in human HeLa cells assessed as cell population at mitosis at 5 uM after 24 hrs; format: functional; in short: as §3
HeLa [9] = test: Induction of apoptosis in human HeLa cells assessed as cell population at mitosis at 20 uM after 24 hrs; format: functional; in short: as §3
HeLa [10] = test: Induction of apoptosis in human HeLa cells assessed as cell population at mitosis at 10 uM after 24 hrs; format: functional; in short: as §3
HeLa [11] = test: Antiproliferative activity against human HeLa cells at 34 uM after 24 hrs by sulforhodamine B assay; format: functional

| Molecule | inhibition at 5 µM (HeLa [1]) | MIC (Sporothrix schenckii) | MIC (Cryptococcus neoformans) | MIC (Candida albicans) | MIC (Aspergillus fumigatus) | inhibition at 1 µM (HeLa [2]) | inhibition at 20 µM (HeLa [3]) | MIC [4] | MIC (Candida parapsilosis) | Activity (HeLa [5]) | Activity (HeLa [6]) | Activity (HeLa [7]) | Activity (HeLa [8]) | Activity (HeLa [9]) | Activity (HeLa [10]) | inhibition at 34 µM (HeLa [11]) |
| --- | --- | --- | --- | --- | --- | --- | --- | --- | --- | --- | --- | --- | --- | --- | --- | --- |
| O=C1C(Sc2cccc3ccccc23)=C(Sc2cccc3ccccc23)C(=O)c2ccccc21 | 30% | > 50 µg/mL | > 50 µg/mL | > 50 µg/mL | > 50 µg/mL | 22% | 46% | > 50 µg/mL | > 50 µg/mL |  |  |  |  |  |  |  |
| O=C1C(Sc2ccccc2)=C(Sc2ccccc2)C(=O)c2ccccc21 | 60% | 50 µg/mL (≈ 134 µM) | > 50 µg/mL | > 50 µg/mL | > 50 µg/mL | 51% | 100% | > 50 µg/mL | > 50 µg/mL | inactive | Active | Active |  |  |  |  |
| C[C@@H]1[C@H](O)[C@@H](C)/C=C/C=C/C=C/C=C/C=C/C=C/C=C/[C@H](O[C@@H]2O[C@H](C)[C@@H](O)[C@H](N)[C@@H]2O)C[C@@H]2O[C@](O)(C[C@@H](O)C[C@@H](O)[C@H](O)CC[C@@H](O)C[C@@H](O)CC(=O)O[C@H]1C)C[C@H](O)[C@H]2C(=O)O [AMPHOTERICIN B] |  |  | 0.78 µg/mL (≈ 0.844 µM) | 0.39 µg/mL (≈ 0.422 µM) |  |  |  | 1.56 µg/mL (≈ 1.69 µM) |  |  |  |  |  |  |  |  |
| O=C1C(Cl)=C(Sc2ccccc2)C(=O)c2ccccc21 | 29% | 1.56 µg/mL (≈ 5.19 µM) | 6.25 µg/mL (≈ 20.8 µM) | 6.25 µg/mL (≈ 20.8 µM) | 12.5 µg/mL (≈ 41.6 µM) | 15% | 73% | 1.56 µg/mL (≈ 5.19 µM) | 6.25 µg/mL (≈ 20.8 µM) |  |  |  |  |  |  |  |
| Clc1ccc(COC(Cn2ccnc2)c2ccc(Cl)cc2Cl)c(Cl)c1 (stereo not given) [MICONAZOLE] |  |  | 12.5 µg/mL (≈ 30 µM) | 25 µg/mL (≈ 60.1 µM) | 12.5 µg/mL (≈ 30 µM) |  |  | < 0.78 µg/mL |  |  |  |  |  |  |  |  |
| NYSTATIN |  | 13.2 µg/mL | 3.5 µg/mL | 7.8 µg/mL |  |  |  |  |  |  |  |  |  |  |  |  |
| COc1cccc(SC2=C(Cl)C(=O)c3ccccc3C2=O)c1 | 48% | 3.12 µg/mL (≈ 9.43 µM) | 25 µg/mL (≈ 75.6 µM) | 25 µg/mL (≈ 75.6 µM) | 25 µg/mL (≈ 75.6 µM) | 39% | 74% | 3.12 µg/mL (≈ 9.43 µM) | 25 µg/mL (≈ 75.6 µM) |  |  |  |  |  |  |  |
| COc1ccc2[nH]c3c(=O)c4ccccc4c(=O)c=3sc2c1 | 20% | > 50 µg/mL | > 50 µg/mL | > 50 µg/mL | > 50 µg/mL | 8.5% | 77% | 50 µg/mL (≈ 162 µM) | > 50 µg/mL |  |  |  |  |  |  |  |
| O=C1C(Cl)=C(Cl)C(=O)c2ccccc21 [Dichlon] | 43% | 0.78 µg/mL (≈ 3.44 µM) | 3.12 µg/mL (≈ 13.7 µM) | 0.78 µg/mL (≈ 3.44 µM) | 1.56 µg/mL (≈ 6.87 µM) | 28% | 49% | 1.56 µg/mL (≈ 6.87 µM) | 1.56 µg/mL (≈ 6.87 µM) |  |  |  |  |  |  |  |
| O=c1c2[nH]c3ccc4ccccc4c3sc=2c(=O)c2ccccc12 | 19% | 50 µg/mL (≈ 152 µM) | > 50 µg/mL | > 50 µg/mL | > 50 µg/mL | 12% | 42% | > 50 µg/mL | > 50 µg/mL |  |  |  |  |  |  |  |
| O=c1c2[nH]c3ccccc3sc=2c(=O)c2ccccc12 | 6.5% | 50 µg/mL (≈ 179 µM) | > 50 µg/mL | > 50 µg/mL | > 50 µg/mL | 5.5% | 42% | > 50 µg/mL | > 50 µg/mL |  |  |  |  |  |  |  |
| OC(Cn1cncn1)(Cn1cncn1)c1ccc(F)cc1F [FLUCONAZOLE] |  | 2 µg/mL (≈ 6.53 µM) | 1 µg/mL (≈ 3.27 µM) | 1 µg/mL (≈ 3.27 µM) | 2 µg/mL (≈ 6.53 µM) |  |  | 0.5 µg/mL (≈ 1.63 µM) | 2 µg/mL (≈ 6.53 µM) |  |  |  |  |  |  |  |
| COc1cccc(SC2=C(Sc3cccc(OC)c3)C(=O)c3ccccc3C2=O)c1 | 76% | > 50 µg/mL | > 50 µg/mL | > 50 µg/mL | > 50 µg/mL | 64% | 100% | 50 µg/mL (≈ 115 µM) | > 50 µg/mL |  | Active | Active | 3.5% | 4.2% | 3.8% |  |
| COc1ccc2c(c1OC)C(=O)O[C@@H]2[C@H]1c2c(cc3c(c2OC)OCO3)CCN1C [NOSCAPINE] |  |  |  |  |  |  |  |  |  |  |  |  |  |  |  | 50% |
| O=C1C(Cl)=C(Sc2cccc3ccccc23)C(=O)c2ccccc21 | 22% | 6.25 µg/mL (≈ 17.8 µM) | 50 µg/mL (≈ 143 µM) | 50 µg/mL (≈ 143 µM) | 50 µg/mL (≈ 143 µM) | 0% | 69% | 6.25 µg/mL (≈ 17.8 µM) | 50 µg/mL (≈ 143 µM) |  |  |  |  |  |  |  |

From ChEMBL document CHEMBL1138562, “2,3-Disubstituted-1,4-naphthoquinones, 12H-benzo[b]phenothiazine-6,11-diones and related compounds: synthesis and biological evaluation as potential antiproliferative and antifungal agents” (2009)
